# Values joined by “and” are separate entries in the source; they are usually repeats but may differ in a detail not shown here. Equal values may be shown once. “Also recorded” adds a separate entry of the source. Read-outs that look alike come from different tables or passages of the source.
# How the values were obtained:
# [1] = cited from earlier work
# [2] = cited from earlier work; remark: listed apart in the source
# plasma proteins = experiment: Unbound simeprevir in plasma; assay type: in vitro ADME, human
# Method in brief: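 Subjects with severe renal impairment or matched normal renal function, given 150 mg test compound orally daily for 7 days. Blood drawn pre-dose and 4 h post-dose. Unbound concentration measured by dialysis, then liquid scintillation counting of spiked tritiated test compound. Mean and SD reported per time point, plus fraction unbound.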
# [3] = preclinical studies; cited from earlier work
# [4] = cited from earlier work; remark: listed apart in the source
# [5] = 14C-simeprevir mass balance study; assay type: in vivo, human; details: as summarised in Discussion
# Method in brief: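 Healthy adult males (18–55 y, BMI 18.0–30.0 kg/m2, nonsmokers). Single oral 200-mg dose of 14C-labelled plus unlabelled test compound in polyethylene glycol 400, fed, 1.85 MBq total. Urine pooled at 0–8, 8–16, 16–24, 24–36 and 36–48 h, then every 24 h. Every stool collected until ≥Day 8, <2 % of dose excreted per 24 h, and ≥7 stools. Radioactivity read by […] and expressed as % of dose; six subjects.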
# [6] = Safety evaluation, Study 1; assay type: in vivo, human
# Method in brief: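 Six healthy male nonsmokers (18–55 y) given one oral 200-mg dose of radiolabelled test compound in polyethylene glycol 400, fed. Safety covered subject-reported AEs, hematology, biochemistry, coagulation, urinalysis and electrocardiogram. Descriptive statistics only.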
# HCV genotype 1 [7] = details: treatment-naïve patients, simeprevir plus ribavirin and pegylated interferon, cited from earlier work
# [8] = Safety and tolerability, Study 2; assay type: in vivo, human
# Method in brief: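 Non-HCV-infected adults (18–70 y). Severe renal impairment group had MDRD eGFR ≤29 mL/min/1.73 m2 and no dialysis. Controls had eGFR ≥80 and were matched for sex, race, age and BMI. All took 150 mg test compound orally daily, fed, for 7 days. Subject-reported AEs recorded; hematology/biochemistry on Days 1, 3, 5, 7 and 8; urinalysis and ECG on Days 1 and 7.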
# HCV genotype 1 [9] = details: COSMOS; simeprevir plus sofosbuvir with or without ribavirin; cited from earlier work
# [10] = assay type: in vivo, human; details: for half-life: both, human, plasma, oral, 150 mg, Mean half-life
# Method in brief: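 Severe renal impairment (eGFR ≤29 mL/min/1.73 m2) versus matched normal-function subjects (eGFR ≥80), n = 8 each. Oral 150 mg test compound capsule daily, fed, for 7 days; Day 7 dose given after ≥10-h fast plus standard breakfast. Plasma drawn pre-dose Days 5–6 and on Day 7 at 0–72 h; LC-MS/MS. Noncompartmental Cmin, Cmax and AUC24 taken on log scale. Linear mixed-effects model gave LS means and 90 % CI of group difference.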
# [11] = 14C-daclatasvir excretion study
# [12] = moderate to severe renal impairment vs healthy, single 400-mg dose
# [13] = whole study period, six healthy subjects
# [14] = renal impairment group, treatment phase
# [15] = subject with rhabdomyolysis (also on high-dose fenofibrate), Day 9
smiles,measurement,setting,value
COC(=O)N[C@H](C(=O)N1CCC[C@H]1c1nc(-c2ccc(-c3ccc(-c4c[nH]c([C@@H]5CCCN5C(=O)[C@@H](NC(=O)OC)C(C)C)n4)cc3)cc2)c[nH]1)C(C)C [daclatasvir],Recovery from the feces,[1]; [11],88%
same,Total radioactivity dose eliminated in urine,[1]; [11],6.6%
same,Renal excretion,[1],< 10%
same,Increase in AUCinf,[2]; ESRD,~51%
same,Increase in AUCinf,[2]; moderate renal impairment,approximately 18%
same,Increase in AUCinf,[2]; severe renal impairment,~39%
NC(=O)c1ncn([C@@H]2O[C@H](CO)[C@@H](O)[C@H]2O)n1 [ribavirin],Radioactivity excreted in the urine,[1]; 600-mg 14C-ribavirin dose,61%
same,Decrease in apparent clearance,[2]; [12],50–75%
same,Increase in AUC,[2]; [12],two- to three-fold increase
COc1ccc2c(O[C@@H]3C[C@H]4C(=O)N[C@]5(C(=O)NS(=O)(=O)C6CC6)C[C@H]5/C=C\CCCCN(C)C(=O)[C@@H]4C3)cc(-c3nc(C(C)C)cs3)nc2c1C [simeprevir],Mean unbound plasma concentration,"plasma proteins; matched healthy subjects, 4 h post-dose, SD 0.2574",0.2714
same,Mean unbound plasma concentration,"plasma proteins; matched healthy subjects, pre-dose, SD 0.1567",0.1142
same,Mean unbound plasma concentration,"plasma proteins; subjects with renal impairment, 4 h post-dose",0.4216 (SD 0.3319)
same,Mean unbound plasma concentration,"plasma proteins; subjects with renal impairment, pre-dose",0.2892 (SD 0.4411)
same,Tissue distribution,[3],predominately distributed to the liver and intestines with low distribution (similar or less than plasma) to the kidneys
same,half-life,[4]; HCV-infected subjects with normal renal function,41 h
same,AUC (range of concentrations observed in phase III studies),[4]; HCV-infected subjects without renal impairment,"4848–449,185 ng·h/mL"
same,Concentrations in subjects with HCV infection compared with non-HCV-infected subjects,[4],two- to three-fold higher
same,14C-simeprevir excreted in the urine,[5],< 2%
same,Deaths or AEs resulting in permanent premature discontinuation,[6]; Study 1,No deaths or AEs resulting in permanent premature discontinuation from the study occurred
same,"Dry mouth, subjects",[6]; [13],one subject
same,"Increased ALT and AST levels, subjects",[6]; [13],two subjects
same,"Prolonged aPTT, subjects",[6]; [13],two subjects
same,Subjects with at least one AE,"[6]; whole study period, six healthy subjects, single 200-mg dose",five subjects
same,SVR rate,HCV genotype 1 [7]; QUEST-1,80%
same,SVR rate,HCV genotype 1 [7]; QUEST-2,81%
same,Deaths or AEs resulting in permanent premature discontinuation of simeprevir,[8]; Study 2,No deaths or AEs resulting in permanent premature discontinuation of simeprevir occurred
same,Severity of most AEs,"[8]; Study 2, both groups",grade I or II; also recorded: grade 1 or 2
same,Subjects with at least one AE,"[8]; control group, treatment phase",12.5%
same,Subjects with at least one AE,"[8]; control group, whole study period",37.5%
same,Severity of rhabdomyolysis,"[8]; one subject of renal impairment group, also receiving fenofibrate",grade 3
same,Subjects with at least one AE,[8]; [14],50%
same,Subjects with hyperbilirubinemia,[8]; [14],12.5%
same,Subjects with hypertension,[8]; [14],12.5%
same,Subjects with increased blood alkaline phosphatase,[8]; [14],12.5%
same,Subjects with myalgia,[8]; [14],12.5%
same,Subjects with rhabdomyolysis,[8]; [14],12.5%
same,Subjects with at least one AE,"[8]; renal impairment group, whole study period",50%
same,Relatedness of rhabdomyolysis and myalgia (investigator),"[8]; same subject, also taking high-dose fenofibrate",probably related to simeprevir
same,Creatine kinase level,[8]; [15],96.76 μkat/L
same,Creatine kinase muscle brain fraction levels,[8]; [15],20.84 µg/L and 19.45 µg/L
same,Myoglobin levels,[8]; [15],1200 µg/L and 1475 µg/L and 1476 µg/L
same,SVR rates,HCV genotype 1 [9],92–94%
same,AUC24h higher in severe renal impairment compared with healthy subjects,"[10]; based on LS mean ratio, Day 7",62%
same,Cmax higher in severe renal impairment compared with healthy subjects,"[10]; based on LS mean ratio, Day 7",34%
same,half-life,[10]; healthy subjects,16.7 h
same,half-life,[10]; subjects with severe renal impairment,24 h
CC(C)OC(=O)[C@H](C)N[P@](=O)(OC[C@H]1O[C@@H](n2ccc(=O)[nH]c2=O)[C@](C)(F)[C@@H]1O)Oc1ccccc1 [sofosbuvir],14C-sofosbuvir recovered from the urine,[1]; 400-mg 14C-sofosbuvir dose,80%
same,Increase in AUCinf,"[2]; mild renal impairment vs normal renal function, single 400-mg dose",61%
same,Increase in AUCinf,"[2]; moderate renal impairment vs normal renal function, single 400-mg dose",107%
same,Increase in AUCinf,"[2]; severe renal impairment vs normal renal function, single 400-mg dose",171%
